From ChEMBL document CHEMBL1158579, “Antimicrobial triterpenoid glycosides from Cephalaria scoparia” (2010)
Converted amounts (≈) assume the structure as drawn.

Columns and labels:
Salmonella enterica = experiment: Antimicrobial activity against Salmonella Typhimurium CCM 5445 after 24 hrs by microdilution assay; format: functional, Salmonella enterica subsp. enterica serovar Typhimurium
Procedure, shortened: (§1)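 Broth microdilution MIC in Mueller-Hinton broth. Inocula came from 24 h broth cultures grown at 37 °C, were adjusted to 0.5 McFarland and diluted 1:100 in broth. Compounds were tested at final concentrations of 256 to 0.5 µg/mL, with gentamycin at 128 to 0.25 µg/mL. Sealed plates were incubated 24 h at 37 °C. MIC was the lowest concentration with no visible growth. Clear wells were subcultured onto Mueller-Hinton agar. Triplicate.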

Pseudomonas aeruginosa = experiment: Antimicrobial activity against Pseudomonas aeruginosa ATCC 27853 after 24 hrs by microdilution assay; format: functional; procedure, shortened: as §1
Bacillus cereus = experiment: Antimicrobial activity against Bacillus cereus ATCC 7064 after 24 hrs by microdilution assay; format: functional; procedure, shortened: as §1
Staphylococcus aureus = experiment: Antimicrobial activity against Staphylococcus aureus ATCC 6538-P after 24 hrs by microdilution assay; format: functional; procedure, shortened: as §1
Escherichia coli = experiment: Antimicrobial activity against Escherichia coli ATCC 23999 after 24 hrs by microdilution assay; format: functional; procedure, shortened: as §1
[1] = test system: Staphylococcus epidermidis; experiment: Antimicrobial activity against Staphylococcus epidermidis ATCC 12228 after 24 hrs by microdilution assay; format: functional; procedure, shortened: as §1
Klebsiella pneumoniae = experiment: Antimicrobial activity against Klebsiella pneumoniae CCM 2318 after 24 hrs by microdilution assay; format: functional; procedure, shortened: as §1
Enterococcus faecalis = experiment: Antimicrobial activity against Enterococcus faecalis ATCC 29212 after 24 hrs by microdilution assay; format: functional; procedure, shortened: as §1

Molecule	MIC (Salmonella enterica; CCM 5445, 24 h) [µg/mL]	MIC (Pseudomonas aeruginosa; ATCC 27853, 24 h) [µg/mL]	MIC (Bacillus cereus; ATCC 7064, 24 h) [µg/mL]	MIC (Staphylococcus aureus) [µg/mL]	MIC (Escherichia coli; ATCC 23999, 24 h) [µg/mL]	MIC ([1]; ATCC 12228, 24 h) [µg/mL]	MIC (Klebsiella pneumoniae; CCM 2318, 24 h) [µg/mL]	MIC (Enterococcus faecalis; ATCC 29212, 24 h) [µg/mL]	MIC (Salmonella enterica; Salmonella enterica subsp. enterica serovar Typhimurium) [µg/mL]	MIC (Pseudomonas aeruginosa) [µg/mL]	MIC (Bacillus cereus) [µg/mL]	MIC (Escherichia coli) [µg/mL]	MIC [1] [µg/mL]	MIC (Klebsiella pneumoniae) [µg/mL]	MIC (Enterococcus faecalis) [µg/mL]
C[C@@H]1O[C@@H](O[C@H]2[C@H](OC(=O)[C@]34CCC(C)(C)C[C@@H]3C3=CC[C@@H]5[C@@]6(C)CC[C@H](O[C@@H]7OC[C@H](O)[C@H](O)[C@H]7O)C(C)(C)[C@@H]6CC[C@@]5(C)[C@]3(C)CC4)O[C@H](CO[C@@H]3O[C@H](CO)[C@@H](O)[C@H](O)[C@H]3O)[C@@H](O)[C@@H]2O)[C@H](O)[C@H](O)[C@H]1O [SCOPOSIDE A]	128 (≈ 121 µM)	64 (≈ 60.4 µM)	16 (≈ 15.1 µM)	128 (≈ 121 µM)	8 (≈ 7.55 µM)	64 (≈ 60.4 µM)	64 (≈ 60.4 µM)	32 (≈ 30.2 µM)	–	–	–	–	–	–	–
C[C@@H]1O[C@@H](O[C@H]2[C@H](O)[C@@H](O)[C@H](O[C@H]3CC[C@]4(C)[C@H]5CC=C6[C@H]7CC(C)(C)CC[C@]7(C(=O)O[C@@H]7O[C@H](CO[C@@H]8O[C@H](CO)[C@@H](O)[C@H](O)[C@H]8O)[C@@H](O)[C@H](O)[C@H]7O)CC[C@@]6(C)[C@]5(C)CC[C@H]4C3(C)C)O[C@@H]2CO)[C@H](O)[C@H](O[C@@H]2OC[C@@H](O[C@@H]3OC[C@@H](O)[C@H](O)[C@H]3O)[C@H](O)[C@H]2O)[C@H]1O [SCOPOSIDE B]	64 (≈ 47.3 µM)	64 (≈ 47.3 µM)	16 (≈ 11.8 µM)	256 (≈ 189 µM)	128 (≈ 94.6 µM)	128 (≈ 94.6 µM)	64 (≈ 47.3 µM)	64 (≈ 47.3 µM)	–	–	–	–	–	–	–
C[C@@H]1O[C@@H](O[C@H]2[C@H](O[C@H]3CC[C@]4(C)[C@H]5CC=C6[C@H]7CC(C)(C)CC[C@]7(C(=O)O[C@@H]7O[C@H](CO[C@@H]8O[C@H](CO)[C@@H](O)[C@H](O)[C@H]8O)[C@@H](O)[C@H](O)[C@H]7O)CC[C@@]6(C)[C@]5(C)CC[C@H]4C3(C)C)OC[C@H](O)[C@@H]2O[C@@H]2OC[C@@H](O[C@@H]3O[C@H](CO)[C@@H](O)[C@H](O)[C@H]3O)[C@H](O)[C@H]2O)[C@H](O)[C@H](O[C@@H]2OC[C@@H](O)[C@H](O)[C@H]2O)[C@H]1O [SCOPOSIDE C]	64 (≈ 43.1 µM)	128 (≈ 86.2 µM)	32 (≈ 21.5 µM)	64 (≈ 43.1 µM)	128 (≈ 86.2 µM)	64 (≈ 43.1 µM)	64 (≈ 43.1 µM)	32 (≈ 21.5 µM)	–	–	–	–	–	–	–
GENTAMICIN	–	–	–	1	–	–	–	–	1	2	4	1	1	4	16
